VIM-2 inh: VIM-2 metallo-beta-lactamase inhibitors, primary screen, biochemical, epi-absorbance readout, Pseudomonas aeruginosa enzyme; purified VIM-2, nitrocefin hydrolysis, epi-absorbance fluorescence; inhibition, % at 5.6 µM; 0.89% of 290,000 active; AID 1527, 2009;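 active means inhibition above the mean of all tested compounds plus 3 SD, cutoff set per screening run, cut at about 7.5% in these data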;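 further: red hydrolysis product quenches plate fluorescence so inhibitors raise well fluorescence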
PAFAH1B3 inh: PAFAH1B3 enzyme inhibitors, primary screen, biochemical, fluorescence polarization, human; Platelet-activating factor acetylhydrolase IB subunit alpha1 (Homo sapiens), Q15102; recombinant PAFAH1B3, FP-rhodamine probe; inhibition, % at 3.39 µM; 0.28% of 340,000 active; AID 492972, 2010;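 active means inhibition above the screen-wide average of all tested compounds plus 3 SD, cut at about 25% in these data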
IMP-1 inhibitor: IMP-1 metallo-beta-lactamase inhibitors, primary screen, biochemical, epi-absorbance readout, Pseudomonas aeruginosa enzyme. purified IMP-1, nitrocefin hydrolysis, epi-absorbance fluorescence. inhibition, % at 5.6 µM. 0.45% of 290,000 active. AID 1556, 2009. metallo-beta-lactamase IMP-1 (Pseudomonas aeruginosa);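 active means inhibition above the mean plus 3 SD of all compounds in the same screening run, cut at about 4.5% in these data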
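System: purified IMP-1; amount: IMP-1 0.2 nM before substrate addition; compound: single dose, 5.6 µM; times: 25 °C, 15 min preincubation, 25 min reaction; signal: Epi-absorbance via hydrolysed-nitrocefin quenching of white-plate fluorescence, 480/530 nm, EDTA stop; benchmarks: DMSO with and without IMP-1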
pPAFAH FP inh: pPAFAH enzyme inhibitors, primary screen, biochemical, fluorescence polarization, human; Platelet-activating factor acetylhydrolase (Homo sapiens), Q13093; recombinant pPAFAH, FP-rhodamine probe fluorescence polarization; inhibition, % at 3.39 µM; 1.5% of 330,000 active; AID 463082, 2010;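 active means inhibition above the mean inhibition across the screen plus 3 SD, cut at about 25% in these data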;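 further: inhibitors block binding of the rhodamine activity-based probe so polarization drops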
Target sequence (Q13093 whole entry, looked up): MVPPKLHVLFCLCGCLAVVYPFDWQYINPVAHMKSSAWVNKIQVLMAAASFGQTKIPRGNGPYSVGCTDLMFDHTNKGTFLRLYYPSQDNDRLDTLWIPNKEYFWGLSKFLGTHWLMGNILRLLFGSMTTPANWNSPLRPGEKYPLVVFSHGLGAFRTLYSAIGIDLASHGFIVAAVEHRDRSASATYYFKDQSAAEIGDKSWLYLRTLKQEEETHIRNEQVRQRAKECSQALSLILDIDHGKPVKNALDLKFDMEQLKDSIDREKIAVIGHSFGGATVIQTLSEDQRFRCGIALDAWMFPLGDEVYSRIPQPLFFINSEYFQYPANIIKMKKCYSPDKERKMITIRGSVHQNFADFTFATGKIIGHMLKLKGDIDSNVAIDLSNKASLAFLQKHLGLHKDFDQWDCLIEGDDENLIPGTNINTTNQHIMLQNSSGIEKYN
PAFAH2 inh: PAFAH2 enzyme inhibitors, primary screen, biochemical, fluorescence polarization, human. Platelet-activating factor acetylhydrolase 2, cytoplasmic (Homo sapiens), Q99487. recombinant PAFAH2, FP-rhodamine activity probe. inhibition, % at 3.39 µM. 0.99% of 340,000 active. AID 492956, 2010;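 active means inhibition above the mean over all tested compounds plus 3 SD, cut at about 30% in these data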;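 further: inhibitors block probe labeling of enzyme so polarization drops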
PAFAH1B2 inh: PAFAH1B2 enzyme inhibitors, primary screen, biochemical, fluorescence polarization, human; inhibition, % at 3.39 µM; recombinant PAFAH1B2, FP-rhodamine activity probe; Platelet-activating factor acetylhydrolase IB subunit alpha2 (Homo sapiens), P68402; 1.2% of 340,000 active;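 active means inhibition above the mean of all tested compounds plus 3 SD, cut at about 24% in these data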
Target sequence (P68402 whole entry, looked up): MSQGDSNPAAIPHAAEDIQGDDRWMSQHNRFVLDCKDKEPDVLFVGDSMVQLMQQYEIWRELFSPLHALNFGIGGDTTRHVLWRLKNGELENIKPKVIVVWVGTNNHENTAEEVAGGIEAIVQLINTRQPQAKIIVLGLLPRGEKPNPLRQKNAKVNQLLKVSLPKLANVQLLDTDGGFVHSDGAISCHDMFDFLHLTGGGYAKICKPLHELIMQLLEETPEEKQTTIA
Of the large screens only hits and unclear results are named; the others gave an inactive call. This is a sample that favours compounds with a hit; in the whole collection about 3.6% have one here.

N#CC1=C2N=C(N)c3c(sc4c3CCCCC4)N2C2=C(C(=O)CCC2)C1c1ccccc1 (configuration not stated)	pPAFAH FP inh 30.1
C=CCSc1nnc(NC(=O)C2CC(=O)N(c3ccc4c(c3)OCCO4)C2)s1 (configuration not stated)	none (no result: VIM-2 inh, IMP-1 inhibitor)
Cc1ccc(C(=O)OCC(=O)NCCNC(=O)COC(=O)c2ccc(C)s2)s1	none (no result: VIM-2 inh, IMP-1 inhibitor)
O=C(c1cccc(NS(=O)(=O)c2ccccc2)c1)N1CCCC1	none
C=C(C)COc1ccc2c(C)c(CCC(=O)N3C[C@H]4C[C@@H](C3)c3cccc(=O)n3C4)c(=O)oc2c1	pPAFAH FP inh 25
Cc1c(C)c2c(OCC(=O)N[C@@H](CC(C)C)C(=O)O)cc3c(c2oc1=O)CCC(C)(C)O3	PAFAH2 inh 75, PAFAH1B2 inh 44 (no result: pPAFAH FP inh)
O=C(N/N=C/c1ccc(OC(=O)c2ccc(Br)cc2)cc1)c1ccncc1	IMP-1 inhibitor 7.6
CCc1ccccc1N1CC(C(=O)N2Cc3ccccc3CC2C(N)=O)CC1=O (configuration not stated)	none (no result: VIM-2 inh, IMP-1 inhibitor)
CCNCCNC(=O)c1c(O)c2cccc3c2n(c1=O)CCC3	VIM-2 inh 8.5
Cc1ncc(CSc2ccc(Cl)cc2)c(CO)c1O	PAFAH1B2 inh 26.9
Cc1sc(NC(=O)C2CCCCC2C(=O)O)c(C(N)=O)c1-c1ccc(C(C)(C)C)cc1 (configuration not stated)	PAFAH1B2 inh 26
O=C(NCCN1CCOCC1)c1cccc(S(=O)(=O)Nc2ccc(Br)cc2)c1	pPAFAH FP inh 33.7 (no result: VIM-2 inh, IMP-1 inhibitor)
O=C(Nc1nncs1)c1cccc(S(=O)(=O)N2CCCC2)c1	none
C=C1CC2(CC(c3ccccc3)OC(c3ccccc3)C2)OC1=O (configuration not stated)	none (no result: VIM-2 inh, IMP-1 inhibitor, pPAFAH FP inh)
F[B-](F)(F)c1cncc2ccccc12	none (no result: VIM-2 inh, IMP-1 inhibitor, pPAFAH FP inh)
O=C(CN1C(=O)S/C(=C\c2ccc(-c3cc(C(=O)O)ccc3Cl)o2)C1=O)Nc1ccc2c(c1)OCO2	IMP-1 inhibitor 17 (no result: pPAFAH FP inh)
Cc1ccc(O)c(N)c1	none (no result: VIM-2 inh, IMP-1 inhibitor)
Cc1c2c(n3c(nc4ccccc43)c1C#N)N(Cc1cccnc1)CC2	VIM-2 inh 9.6 (no result: PAFAH1B3 inh, pPAFAH FP inh, PAFAH2 inh, PAFAH1B2 inh)
CCOc1ccc(N(C)S(=O)(=O)c2ccc(C)c(C(=O)Nc3nnc(C4CC4)s3)c2)cc1	none (no result: VIM-2 inh, IMP-1 inhibitor)
Cn1c(C(=O)NC2CC2)cc2c(=O)n(C)c3ccccc3c21	VIM-2 inh 17
CC(=O)c1ccc(C(=O)Nc2ccc3c(c2)C(=O)NC3=O)cc1	IMP-1 inhibitor 6.1
Cc1ccc(-c2c(C(=O)Nc3ccccc3C)c(C)[nH]c(=S)c2C#N)o1	IMP-1 inhibitor 5.7, pPAFAH FP inh 27.3 (no result: PAFAH1B3 inh, PAFAH2 inh, PAFAH1B2 inh)
COc1ccc(NC(=O)CNC(=O)c2ccc([N+](=O)[O-])cc2)cc1	none
CC1CCCCC1NC(=O)COC(=O)c1ccccn1 (configuration not stated)	none
CCOC(=O)c1cnc(-n2nc(C)cc2C)nc1NCCO	none
Cc1cc(C(=O)COC(=O)/C=C/c2cccc(F)c2)c(C)n1C	none
O=C(O)c1cc(NS(=O)(=O)c2cccs2)cc(NS(=O)(=O)c2cccs2)c1	PAFAH1B2 inh 25.5 (no result: VIM-2 inh, IMP-1 inhibitor)
COC(=O)C1=C(Nc2ccccc2NC(=O)CCCC(=O)O)CSC1	IMP-1 inhibitor 4.5 (no result: PAFAH1B3 inh, PAFAH2 inh, PAFAH1B2 inh)
Cn1nc(C(=O)NCCc2ccc(Cl)cc2)c2c1-c1ccccc1S(=O)(=O)C2	PAFAH1B2 inh 35.4
CC(=O)C[C@@H](O)CC(=O)[C@@H]1OC(=O)[C@@H](C)C/C=C\Cc2ccccc21	none (no result: VIM-2 inh, IMP-1 inhibitor)
S=C(NCCc1ccc(Cl)cc1)NC1CC1	PAFAH1B2 inh 42
Cc1cc(C)c(C#N)c(SCC(O)COc2ccc(Br)cc2)n1 (configuration not stated)	none
O=c1[nH]cnc2c1ncn2-c1ccc(N(CCO)CCO)cc1	none (no result: VIM-2 inh, IMP-1 inhibitor, pPAFAH FP inh)
Cc1cc(C)cc(NC(=O)c2ccc(NC(=O)c3ccco3)cc2)c1	none
CN(CCCCCCCCCCN(C)C(=O)Oc1cccc([N+](C)(C)C)c1)C(=O)Oc1cccc([N+](C)(C)C)c1	none (no result: VIM-2 inh, IMP-1 inhibitor)
Cc1ccc(NS(=O)(=O)c2ccc3c(c2)oc(=O)n3C)cc1C	none
CC(C)(c1ccccc1)c1ccc(OCC2CO2)cc1 (configuration not stated)	pPAFAH FP inh 25
Cc1ccc(SCC(=O)N=C2NC(=O)CS2)cc1	PAFAH1B2 inh 26.1
CCOC(=O)C1CCN(C(=O)c2cc3cc4cc(OC)ccc4nc3o2)CC1	pPAFAH FP inh 29
Cc1ccc(C(=O)NCC2(c3ccccc3)CCCC2)cc1	PAFAH1B2 inh 91.9
Cc1cc(C)c(NC(=O)COC(=O)c2ccc([N+](=O)[O-])s2)c(C)c1	none
CCOC(=O)c1cc(C(=O)OCC)c(=O)[nH]c1C	none
COc1nc(NC(C)C)nc(N(C#N)CN2C(=O)c3ccccc3S2(=O)=O)n1	IMP-1 inhibitor 12.0
CC(C)c1ccc(C(C)NCCS(=O)(=O)c2ccc(Cl)cc2)cc1 (configuration not stated)	PAFAH1B2 inh 34
CN(CC(=O)Nc1ccccc1C(F)(F)F)C(=O)C1=COCCO1	none (no result: VIM-2 inh, IMP-1 inhibitor)
O=C(NCCCO)c1c(O)c2cccc3c2n(c1=O)CCC3	VIM-2 inh 11
O=C(CSc1ccccc1)NCC1(N2CCCCC2)CCCCC1	pPAFAH FP inh 34.1 (no result: VIM-2 inh, IMP-1 inhibitor)
CC(=O)N1CCN(c2ccc(Oc3ccc([N+](=O)[O-])c(C(F)(F)F)c3)cc2)CC1	pPAFAH FP inh 25
COc1cc(NC(=O)c2cccnc2)ccc1NC(=O)c1ccccc1Cl	none
COC(=O)c1ccc(CSc2nc3scc(-c4cccs4)c3c(=O)[nH]2)o1	pPAFAH FP inh 29
Cc1cccc(-n2nc3c(c2NC(=O)c2ccco2)CS(=O)C3)c1C (configuration not stated)	none
CC(NC(=O)c1ccc(NC(=O)CC2SC(N3CCCC3)=NC2=O)cc1)c1ccc(S(N)(=O)=O)cc1 (configuration not stated)	none (no result: VIM-2 inh, IMP-1 inhibitor)
Cc1noc(NS(=O)(=O)c2ccc(NC(=O)CSc3nc4ccccc4s3)cc2)c1C	PAFAH1B2 inh 28
Cc1ccc(N(CC(O)CN2C(=O)NC(C)(C)C2=O)S(=O)(=O)c2ccc([N+](=O)[O-])cc2)cc1 (configuration not stated)	none
COc1ccc(NS(=O)(=O)c2ccc(NS(=O)(=O)c3ccc(C)cc3)cc2)nn1	PAFAH1B2 inh 24
CC(C)NCC#CCOc1ccc(Cl)cc1	PAFAH1B2 inh 30
